What all share (assay type): biochemical
Assay [1] addresses T1, PMCA1 (Oryctolagus cuniculus, UniProt Q00804).
T1 sequence (Q00804 1-1220): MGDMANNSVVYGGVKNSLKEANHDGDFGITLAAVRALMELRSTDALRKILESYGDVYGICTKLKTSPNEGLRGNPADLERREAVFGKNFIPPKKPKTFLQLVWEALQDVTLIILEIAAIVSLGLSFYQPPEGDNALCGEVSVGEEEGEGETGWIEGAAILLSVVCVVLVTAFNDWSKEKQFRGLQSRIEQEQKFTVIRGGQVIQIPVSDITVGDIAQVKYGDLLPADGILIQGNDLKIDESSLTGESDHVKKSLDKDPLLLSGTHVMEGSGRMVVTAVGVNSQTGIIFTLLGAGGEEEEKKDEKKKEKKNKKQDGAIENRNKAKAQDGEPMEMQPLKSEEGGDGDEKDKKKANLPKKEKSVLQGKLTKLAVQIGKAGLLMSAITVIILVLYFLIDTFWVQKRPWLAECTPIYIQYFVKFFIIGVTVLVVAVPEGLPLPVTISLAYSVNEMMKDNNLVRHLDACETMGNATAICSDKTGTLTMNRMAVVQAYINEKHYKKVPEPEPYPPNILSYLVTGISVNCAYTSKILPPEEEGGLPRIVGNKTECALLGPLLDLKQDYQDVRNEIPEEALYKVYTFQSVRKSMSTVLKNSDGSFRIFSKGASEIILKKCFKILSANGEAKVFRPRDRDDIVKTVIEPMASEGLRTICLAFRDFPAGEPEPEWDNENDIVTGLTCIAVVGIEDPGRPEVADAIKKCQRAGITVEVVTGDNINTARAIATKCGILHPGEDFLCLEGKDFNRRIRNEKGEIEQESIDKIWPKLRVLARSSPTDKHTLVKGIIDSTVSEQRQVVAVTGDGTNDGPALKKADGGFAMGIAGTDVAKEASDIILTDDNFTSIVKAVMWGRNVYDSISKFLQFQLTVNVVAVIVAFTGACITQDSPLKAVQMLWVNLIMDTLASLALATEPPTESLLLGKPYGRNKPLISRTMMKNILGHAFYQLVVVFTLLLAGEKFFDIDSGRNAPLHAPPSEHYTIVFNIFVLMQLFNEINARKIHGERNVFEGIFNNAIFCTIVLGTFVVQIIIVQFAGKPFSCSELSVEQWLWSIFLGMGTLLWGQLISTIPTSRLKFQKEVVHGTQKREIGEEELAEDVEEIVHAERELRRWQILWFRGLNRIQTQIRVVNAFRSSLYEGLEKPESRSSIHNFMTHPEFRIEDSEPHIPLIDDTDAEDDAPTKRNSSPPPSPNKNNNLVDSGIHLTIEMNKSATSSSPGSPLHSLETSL
As to the kind of experiment: Ca2+-Mg2+-ATPase of rabbit duodenal mucosal PM rich fraction. The method in brief:
(§1)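 Sources: a plasma membrane-enriched fraction from rabbit duodenal mucosa, rich in PMCA1 with little PMCA4, and microsomes from baculovirus-infected Sf9 cells expressing PMCA2 or PMCA3. Activity was followed by NADH loss in a coupled assay at 37°C: basal Mg2+-ATPase, then CaCl2 added, difference taken. Each day's mean control activity was 100%. Ki was fitted by non-linear regression; 3–4 measurements over 2–4 days.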

The target in assay [2] is PMCA4 (Homo sapiens, UniProt P23634). As to the kind of experiment: PMCA Ca2+-Mg2+-ATPase in human erythrocyte ghosts, coupled enzyme assay. The method in brief: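 Human erythrocyte leaky ghosts were EDTA-washed to strip calmodulin; 0.2–0.4 mg protein per assay. Pyruvate kinase–LDH coupled NADH assay at 37°C in 30 mM imidazole-HCl pH 7.0 with 0.1 mM ouabain, 6 mM MgCl2, 0.5 mM ATP, 0.5 mM EGTA and 4 μg/ml calmodulin. Basal Mg2+-ATPase was subtracted from activity after CaCl2 addition. Ki came from a non-linear fit, saturating substrates; 3–4 measurements over 2–4 days.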

For assay [3], the target named is T2, PMCA2 (Homo sapiens, UniProt Q01814).
T2 sequence (Q01814 1-1243): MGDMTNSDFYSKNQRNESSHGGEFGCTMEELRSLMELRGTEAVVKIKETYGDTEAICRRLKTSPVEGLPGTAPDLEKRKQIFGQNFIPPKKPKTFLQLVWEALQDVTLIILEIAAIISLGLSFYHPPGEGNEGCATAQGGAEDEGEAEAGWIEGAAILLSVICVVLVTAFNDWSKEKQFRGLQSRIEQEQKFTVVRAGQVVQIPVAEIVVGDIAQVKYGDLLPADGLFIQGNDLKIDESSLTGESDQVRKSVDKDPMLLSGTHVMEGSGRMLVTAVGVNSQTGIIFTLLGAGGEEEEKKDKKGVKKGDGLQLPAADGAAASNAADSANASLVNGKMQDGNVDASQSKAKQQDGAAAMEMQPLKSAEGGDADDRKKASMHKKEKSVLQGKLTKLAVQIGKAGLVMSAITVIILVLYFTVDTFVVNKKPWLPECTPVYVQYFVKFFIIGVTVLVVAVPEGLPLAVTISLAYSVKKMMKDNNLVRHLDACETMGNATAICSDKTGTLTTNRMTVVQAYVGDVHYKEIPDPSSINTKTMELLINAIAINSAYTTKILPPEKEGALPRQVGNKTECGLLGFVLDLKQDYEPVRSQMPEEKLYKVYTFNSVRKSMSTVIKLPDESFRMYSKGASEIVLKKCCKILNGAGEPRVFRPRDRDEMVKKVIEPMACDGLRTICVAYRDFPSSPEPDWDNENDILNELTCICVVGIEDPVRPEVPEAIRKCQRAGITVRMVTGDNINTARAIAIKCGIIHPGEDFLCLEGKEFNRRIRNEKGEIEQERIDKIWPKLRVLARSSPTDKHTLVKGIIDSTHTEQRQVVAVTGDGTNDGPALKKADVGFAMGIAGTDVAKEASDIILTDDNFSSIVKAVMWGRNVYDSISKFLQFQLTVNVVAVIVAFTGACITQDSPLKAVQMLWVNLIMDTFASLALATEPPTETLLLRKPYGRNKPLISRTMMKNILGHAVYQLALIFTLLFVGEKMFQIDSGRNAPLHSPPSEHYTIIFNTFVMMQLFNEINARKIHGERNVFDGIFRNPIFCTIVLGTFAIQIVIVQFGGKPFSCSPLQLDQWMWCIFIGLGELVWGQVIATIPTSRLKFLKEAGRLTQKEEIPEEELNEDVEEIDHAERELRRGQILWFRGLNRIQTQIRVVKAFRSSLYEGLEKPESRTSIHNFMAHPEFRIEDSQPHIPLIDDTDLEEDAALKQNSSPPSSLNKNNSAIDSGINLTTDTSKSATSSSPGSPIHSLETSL
As to the kind of experiment: Ca2+-Mg2+-ATPase of microsomes from overexpressing insect cells sf9. The method in brief:
as §1

For assay [4], the target named is T3, PMCA3 (Homo sapiens, UniProt Q16720).
T3 sequence (Q16720 1-1220): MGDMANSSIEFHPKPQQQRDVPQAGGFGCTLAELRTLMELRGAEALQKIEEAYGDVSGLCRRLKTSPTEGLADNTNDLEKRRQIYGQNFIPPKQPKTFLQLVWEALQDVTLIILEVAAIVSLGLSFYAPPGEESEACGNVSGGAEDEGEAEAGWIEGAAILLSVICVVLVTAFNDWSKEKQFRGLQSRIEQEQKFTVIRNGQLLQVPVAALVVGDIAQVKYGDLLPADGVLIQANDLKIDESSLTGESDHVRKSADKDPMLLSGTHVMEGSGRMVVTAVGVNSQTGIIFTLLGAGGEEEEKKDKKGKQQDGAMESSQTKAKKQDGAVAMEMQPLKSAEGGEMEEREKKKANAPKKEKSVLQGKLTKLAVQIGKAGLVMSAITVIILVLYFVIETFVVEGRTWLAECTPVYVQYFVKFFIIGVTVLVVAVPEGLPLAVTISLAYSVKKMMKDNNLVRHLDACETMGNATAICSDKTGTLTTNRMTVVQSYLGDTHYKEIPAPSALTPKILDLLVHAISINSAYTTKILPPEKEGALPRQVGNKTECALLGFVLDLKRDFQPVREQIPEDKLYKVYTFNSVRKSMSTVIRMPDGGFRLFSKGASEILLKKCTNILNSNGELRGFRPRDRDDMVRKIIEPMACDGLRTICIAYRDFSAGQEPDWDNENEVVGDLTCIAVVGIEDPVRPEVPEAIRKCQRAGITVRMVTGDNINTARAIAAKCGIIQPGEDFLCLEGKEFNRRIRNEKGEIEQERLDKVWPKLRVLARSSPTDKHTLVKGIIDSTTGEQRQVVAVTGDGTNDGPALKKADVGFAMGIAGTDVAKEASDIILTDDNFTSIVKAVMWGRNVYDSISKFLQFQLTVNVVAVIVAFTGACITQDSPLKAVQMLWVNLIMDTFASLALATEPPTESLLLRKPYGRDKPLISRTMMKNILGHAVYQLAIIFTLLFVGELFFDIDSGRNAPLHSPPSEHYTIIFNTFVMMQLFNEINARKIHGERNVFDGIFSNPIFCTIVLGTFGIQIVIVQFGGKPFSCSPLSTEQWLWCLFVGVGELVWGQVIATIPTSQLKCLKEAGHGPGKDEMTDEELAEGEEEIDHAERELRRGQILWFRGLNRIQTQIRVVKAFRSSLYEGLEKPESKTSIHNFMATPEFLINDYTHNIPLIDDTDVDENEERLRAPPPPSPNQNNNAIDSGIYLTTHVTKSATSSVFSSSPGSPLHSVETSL
The description is as above. In outline:
as §1

No end group written: not given here.

The term Ki denotes the dissociation constant of the complex between target and ligand, obtained from inhibition or displacement.

Regarding TAWSEVLDLLRRGGGSK-NH2 [caloxin 1c2], the Ki in assay [1] was found to be 21 ± 6 µM; in assay [2] it was 2.3 ± 0.3 µM; in assay [3], 40 ± 10 µM; in assay [4] it was 67 ± 8 µM.

These data come from paper PMC4401146 (Journal of Cellular and Molecular Medicine, 2008).
